# Data reported in ChEMBL document CHEMBL4219175, “Synthesis and biological evaluation of aminothiazoles against Histoplasma capsulatum and Cryptococcus neoformans” (Bioorg Med Chem, 2018).
# Legend:
# Histoplasma capsulatum [1] = assay: Antifungal activity against Histoplasma capsulatum G217B ATCC 26032 at pH 7 measured over 5 days; assay type: functional, organism-based; settings: G217B ATCC 26032, 120 h
# Summary of the method: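 Yeasts pre-grown in HMM (37 °C, 5% CO2) to exponential phase, counted by hemacytometer, diluted into RPMI buffered with 25 mM HEPES (pH 7.0) or 25 mM MOPS (pH 5.0) at 5 x 10^5 per well; two-fold dilutions 40 to 0.078 µM, 37 °C, agitated twice daily. A595 read over 5 days, normalized to DMSO controls; 4-day data fitted by 4-parameter regression for IC50; MIC = ≤10% growth.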
# Cryptococcus neoformans [2] = assay: Antifungal activity against wild type fluconazole-sensitive Cryptococcus neoformans serotype A H99 at pH 7 measured over 4 days; assay type: functional, organism-based; settings: var grubii H99 , 96 h
# Summary of the method: (§1)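 YPD-grown exponential-phase yeasts, hemacytometer-counted, diluted into RPMI buffered to pH 7.0 with 25 mM HEPES (or pH 5.0 with […] for pH comparison) at 2 x 10^3 per well; two-fold series 40 to 0.078 µM, 37 °C, agitated twice daily. A595 followed over 4 days versus DMSO controls; day-3 turbidity fitted by 4-parameter regression for IC50; MIC = growth ≤10% of untreated.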
# P388D1 = assay: Cytotoxicity against mouse P388D1 cells assessed as reduction in cell viability after 72 hrs by resazurin-based fluorescence assay; settings: P388D1, 72 h
# Summary of the method: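 P388D1 cells in Ham's F-12 + 10% FBS + 2 mM L-glutamine seeded at 5 x 10^3 per well, adhered overnight, exposed to compounds 80 to 0.3 µM for 72 h. Viability read as resorufin fluorescence (530/590 nm) after 0.1 mM resazurin, pre-saturation time points, versus untreated cells; three biological replicates; IC50 by non-linear regression.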
# [3] = Therapeutic index, ratio of IC50 for mouse P388D1 cells to IC50 for Histoplasma capsulatum G217B ATCC 26032; assay type: toxicity; settings: read-out: Ratio IC50
# Summary of the method: (§2)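 Ratio of P388D1 IC50 (72 h resazurin viability, 80 to 0.3 µM) to yeast IC50 from RPMI/HEPES pH 7.0 broth dilution with A595 turbidity and 4-parameter regression.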
# [4] = Therapeutic index, ratio of IC50 for mouse P388D1 cells to IC50 for wild type Cryptococcus neoformans serotype A H99; assay type: toxicity; settings: read-out: Ratio IC50; summary of the method: as §2
# Cryptococcus neoformans [5] = assay: Antifungal activity against wild-type fluconazole-sensitive Cryptococcus neoformans serotype D B3501 measured over 4 days; assay type: functional, organism-based; settings: B3501, 96 h; summary of the method: as §1
# Cryptococcus neoformans [6] = assay: Antifungal activity against fluconazole-resistant Cryptococcus neoformans serotype A TES9 harboring erg11 mutant measured over 4 days; assay type: functional, organism-based; settings: TES9, 96 h; summary of the method: as §1
# Cryptococcus neoformans [7] = assay: Antifungal activity against fluconazole-resistant Cryptococcus neoformans serotype A MRL862 harboring erg11 mutant measured over 4 days; assay type: functional, organism-based; settings: MRL862, 96 h; summary of the method: as §1
# Histoplasma capsulatum [8] = assay: Antifungal activity against RFP expressing Histoplasma capsulatum infected in LacZ-expressing mouse P388D1 cells incubated for 6 days measured daily by fluorescence assay; assay type: functional, organism-based; settings: for MIC: 144 h; for IC50: P388D1, 144 h
# Summary of the method: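 LacZ-expressing P388D1 macrophages (3x10^4 per well, adhered 3 h) infected with RFP Histoplasma yeasts at MOI 1:2 for 3 h, medium replaced with F-12 + 10% serum, overnight at 37 °C, then compound gradient added for 6 days. RFP fluorescence (530/590 nm) read daily; day-4 values relative to untreated infected cells fitted by non-linear regression; triplicate.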
Structure (SMILES),IC50 (Histoplasma capsulatum [1]),MIC90 (Histoplasma capsulatum [1]),IC50 (Cryptococcus neoformans [2]),MIC90 (Cryptococcus neoformans [2]),IC50 (P388D1),selectivity ratio [3],selectivity ratio [4],IC50 (Cryptococcus neoformans [5]),MIC90 (Cryptococcus neoformans [5]),IC50 (Cryptococcus neoformans [6]),MIC90 (Cryptococcus neoformans [6]),IC50 (Cryptococcus neoformans [7]),MIC90 (Cryptococcus neoformans [7]),MIC (Histoplasma capsulatum [8]),IC50 (Histoplasma capsulatum [8])
O=C(Nc1ncc(Cc2cccc3ccsc23)s1)C1CCCCC1,0.2 µM,0.31 µM,0.34 µM,0.63 µM,> 40 µM,> 200,> 118,0.27 µM,0.63 µM,0.23 µM,0.63 µM,0.2 µM,0.63 µM,2.5 µM,1.38 µM
O=C(CCC1CCCCC1)Nc1ncc(Cc2cccc3nsnc23)s1,> 20 µM,> 40 µM,> 20 µM,> 40 µM,–,–,–,–,–,–,–,–,–,–,–
O=C(CCC1CCCCC1)Nc1ncc(Cc2cccc3ccoc23)s1,0.4 µM,0.63 µM,> 20 µM,> 40 µM,17.8 µM,44,–,–,–,–,–,–,–,–,–
O=C(Nc1ncc(Cc2cccc3c2CCC3)s1)C1CCCCC1,0.25 µM,0.63 µM,0.41 µM,1.25 µM,> 40 µM,> 160,> 98,0.42 µM,1.25 µM,0.45 µM,1.25 µM,0.37 µM,1.25 µM,–,–
O=C(Nc1ncc(Cc2cc3sccc3s2)s1)C1CCCCC1,> 20 µM,> 40 µM,> 20 µM,> 40 µM,–,–,–,–,–,–,–,–,–,–,–
O=C(CCC1CCCCC1)Nc1ncc(Cc2cccc3c2CCC3)s1,0.38 µM,0.63 µM,> 20 µM,> 40 µM,> 40 µM,> 105,–,–,–,–,–,–,–,–,–
O=C(Nc1ncc(Cc2cccc3ccoc23)s1)C1CCCCC1,0.42 µM,1.25 µM,0.62 µM,2.5 µM,> 40 µM,> 95,> 65,0.32 µM,0.63 µM,0.41 µM,0.63 µM,0.15 µM,0.63 µM,–,–
O=C(CCC1CCCCC1)Nc1ncc(Cc2csc3ccccc23)s1,0.27 µM,0.63 µM,> 20 µM,> 40 µM,16.9 µM,63,–,–,–,–,–,–,–,–,–
O=C(CCC1CCCCC1)Nc1ncc(Cc2ccccc2)s1,0.8 µM,1.25 µM,> 20 µM,> 40 µM,> 40 µM,> 50,–,–,–,–,–,–,–,–,–
O=C(Nc1ncc(Cc2cccc3sccc23)s1)C1CCCCC1,0.2 µM,0.31 µM,0.21 to 0.37 µM,0.63 to 1.25 µM,> 40 µM,> 200,> 108,0.16 µM,0.63 µM,0.19 µM,0.31 µM,0.13 µM,0.31 µM,2.5 µM,1.21 µM
O=C(CCC1CCCCC1)Nc1ncc(Cc2cccc3c2CCCC3)s1,0.9 µM,2.5 µM,> 20 µM,> 40 µM,24.3 µM,27,–,–,–,–,–,–,–,–,–
O=C(CCC1CCCCC1)Nc1ncc(Cc2cccc3sccc23)s1,0.2 µM,0.31 µM,> 20 µM,> 40 µM,> 40 µM,> 200,–,–,–,–,–,–,–,–,–
O=C(CCC1CCCCC1)Nc1ncc(CC2CCCC2)s1,> 20 µM,> 40 µM,> 20 µM,> 40 µM,–,–,–,–,–,–,–,–,–,–,–
O=C(CCC1CCCCC1)Nc1ncc(Cc2cccc3ccccc23)s1,0.6 µM,1.25 µM,> 20 µM,> 40 µM,27.6 µM,46,–,–,–,–,–,–,–,–,–
CCc1cnc(NC(=O)C2CCCCC2)s1,> 20 µM,> 40 µM,> 20 µM,> 40 µM,–,–,–,–,–,–,–,–,–,–,–
O=C(Nc1ncc(Cc2cccc3c2CCCC3)s1)C1CCCCC1,> 20 µM,> 40 µM,> 20 µM,> 40 µM,–,–,–,–,–,–,–,–,–,–,–
O=C(Nc1ncc(Cc2cccc3nsnc23)s1)C1CCCCC1,1.54 µM,2.5 µM,1.52 µM,5 µM,> 40 µM,> 26,> 26,–,–,–,–,–,–,–,–
O=C(CCC1CCCCC1)Nc1ncc(C(=O)c2cccc3ccccc23)s1,0.64 µM,1.25 µM,> 20 µM,> 40 µM,> 40 µM,> 63,–,–,–,–,–,–,–,–,–
O=C(Nc1ncc(Cc2ccccc2)s1)C1CCCCC1,1.06 µM,2.5 µM,1.36 µM,2.5 µM,> 40 µM,> 38,> 29,–,–,–,–,–,–,–,–
CCc1cnc(NC(=O)CCC2CCCCC2)s1,> 20 µM,> 40 µM,> 20 µM,> 40 µM,–,–,–,–,–,–,–,–,–,–,–
O=C(Nc1ncc(CC2CCCC2)s1)C1CCCCC1,0.76 µM,1.25 µM,> 20 µM,> 40 µM,> 40 µM,> 53,–,–,–,–,–,–,–,–,–
OC(Cn1cncn1)(Cn1cncn1)c1ccc(F)cc1F [FLUCONAZOLE],–,–,0.95 µM,4.08 µM,–,–,–,0.13 µM,2.04 µM,27.4 µM,65.4 µM,14.6 µM,32.7 µM,–,–
O=C(CCC1CCCCC1)Nc1ncc(Cc2cccc3ccsc23)s1,0.92 µM,5 µM,> 20 µM,> 40 µM,18.9 µM,21,–,–,–,–,–,–,–,–,–
O=C(Nc1ncc(Cc2csc3ccccc23)s1)C1CCCCC1,> 20 µM,> 40 µM,> 20 µM,> 40 µM,–,–,–,–,–,–,–,–,–,–,–
